In article PMC12334608 (Nature Communications, 2025):
Changes are numbered by the printed parent chain. In names and notes the source's numbering stands. Where two headings read alike, the source gives them in different places.

Assays:
[1] = biological target: T1, ACOX-1.1 (Caenorhabditis elegans, UniProt O62140); experiment: Enzyme-coupled kinetic assay, wild-type ACOX-1.1 as purified; format: biochemical, C. elegans; settings: for rescue of the time-dependent decrease in enzymatic activity: incubation with FAD plus nucleotide, compared with ATP
T1 sequence (O62140 1-674): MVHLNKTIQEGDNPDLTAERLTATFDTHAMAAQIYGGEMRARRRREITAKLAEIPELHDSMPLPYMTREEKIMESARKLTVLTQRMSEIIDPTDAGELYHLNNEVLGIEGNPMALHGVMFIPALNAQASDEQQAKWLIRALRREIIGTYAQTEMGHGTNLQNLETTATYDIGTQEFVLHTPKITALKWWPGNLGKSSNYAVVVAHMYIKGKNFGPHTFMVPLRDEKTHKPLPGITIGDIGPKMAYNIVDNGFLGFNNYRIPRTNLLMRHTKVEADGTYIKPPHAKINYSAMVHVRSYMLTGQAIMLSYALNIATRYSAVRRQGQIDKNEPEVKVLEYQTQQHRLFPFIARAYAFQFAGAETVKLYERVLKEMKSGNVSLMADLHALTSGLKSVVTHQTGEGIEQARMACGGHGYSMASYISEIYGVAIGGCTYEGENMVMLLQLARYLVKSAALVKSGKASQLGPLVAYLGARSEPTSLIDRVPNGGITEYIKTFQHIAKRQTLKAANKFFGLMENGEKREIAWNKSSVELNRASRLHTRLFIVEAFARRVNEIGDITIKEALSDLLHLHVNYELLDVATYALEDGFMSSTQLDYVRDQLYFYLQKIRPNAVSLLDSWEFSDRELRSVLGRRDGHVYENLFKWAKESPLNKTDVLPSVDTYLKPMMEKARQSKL

[2] = biological target: T2, apo ACOX-1.1 (Caenorhabditis elegans, UniProt O62140); experiment: Enzyme-coupled kinetic assay, wild-type apo ACOX-1.1; format: biochemical, C. elegans
T2 sequence (O62140 1-674): T1 sequence (O62140 1-674)

[3] = biological target: T3, ACOX-1.1(R343A) (Caenorhabditis elegans, UniProt O62140, R343A); experiment: Enzyme-coupled kinetic assay, ACOX-1.1; format: biochemical, C. elegans
T3 sequence (O62140 1-674 R343A): T1 sequence (O62140 1-674) with R343A

[4] = biological target: T4, ACOX-1.1(R343Q) (Caenorhabditis elegans, UniProt O62140, R343Q); experiment: Enzyme-coupled kinetic assay, ACOX-1.1; format: biochemical, C. elegans
T4 sequence (O62140 1-674 R343Q): T1 sequence (O62140 1-674) with R343Q

[5] = system: ACOX-1.1(E434A); experiment: FAD koff rate by fluorescence polarization; format: binding, C. elegans
In short: (§1)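 FAD-bound, non-dialyzed enzyme at 5 μM was run in triplicate. FAD fluorescence anisotropy was recorded in polarization mode on a plate reader over 1 h, with 5 μM FAD alone as the gain/focus control. koff was obtained by fitting to a dissociation kinetics equation. Preparations were 46% (wild type) and 66% (E434A) FAD-bound per dimer.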

[6] = biological target: T1, ACOX-1.1; experiment: FAD koff rate by fluorescence polarization; format: binding, C. elegans; settings: read-out: koff of FAD
In short: as §1

[7] = biological target: T2, apo ACOX-1.1; experiment: FAD and ATP dissociation constants by fluorescence polarization; format: binding, C. elegans
[8] = biological target: the molecule itself; experiment: SEC

With Nc1ncnc2c1ncn2[C@@H]1O[C@H](COP(=O)(O)OP(=O)(O)O)[C@@H](O)[C@H]1O [ADP] the “rescue of the time-dependent decrease in enzymatic activity” value (shortened to “rescue of the time-dependent decrease”) [1] was “None of these nucleotides are able to rescue the time-dependent decrease in enzymatic activity as well as ATP”.

In the case of Cc1cc2nc3c(=O)[nH]c(=O)nc-3n(C[C@H](O)[C@H](O)[C@H](O)COP(=O)(O)OP(=O)(O)OC[C@H]3O[C@@H](n4cnc5c(N)ncnc54)[C@H](O)[C@@H]3O)c2cc1C [FAD], the EC50 ([2]; EC50 for FAD (high-affinity site), 350 μM ATP, 95% CI: 358–476 nM) is reported as 0.385 µM, the EC50 ([2]; lower EC50 for FAD, absence of ATP, 95% CI: 6.1–27.5 μM) is reported as 13 µM and the EC50 ([2]; read-out: EC50 for FAD (low-affinity site), estimated, 350 μM ATP, 95% CI: 74–203 μM) is reported as 177 µM. The EC50 [3] was greater than 1000 µM, the EC50 [4] was greater than 1000 µM and the “time in which about half of the bound FAD is lost” value ([5]; ACOX-1.1(E434A)) was “about half of the bound FAD is lost in an hour”. The “koff of FAD” value ([5]; catalytic mutant ACOX-1.1(E434A), 5 μM) was 0.0002 s⁻¹, the “FAD needed to obtain a similar amount of rescue with FAD alone” value ([1]; no ATP) was “at least 100 μM” and the koff [6] was 0.000536 s⁻¹. The Kd ([7]; KD of ACOX-1.1 for FAD, in the presence of ATP (350 μM)) was roughly 0.45 µM and the “KD of ACOX-1.1 for FAD” value ([7]; in the absence of ATP) was “could not be measured because it is too high”.

In the case of Nc1ncnc2c1ncn2[C@@H]1O[C@H](COP(=O)(O)O)[C@@H](O)[C@H]1O [AMP], the “rescue of the time-dependent decrease” value [1] is reported as “None of these nucleotides are able to rescue the time-dependent decrease in enzymatic activity as well as ATP”.

For Nc1ncnc2c1ncn2[C@H]1C[C@H](O)[C@@H](COP(=O)(O)OP(=O)(O)OP(=O)(O)O)O1 [deoxy-ATP], the “rescue of the time-dependent decrease” value [1] was “None of these nucleotides are able to rescue the time-dependent decrease in enzymatic activity as well as ATP”.

In the case of Nc1nc2c(ncn2[C@@H]2O[C@H](COP(=O)(O)OP(=O)(O)OP(=O)(O)O)[C@@H](O)[C@H]2O)c(=O)[nH]1 [GTP], the “rescue of the time-dependent decrease” value [1] is reported as “None of these nucleotides are able to rescue the time-dependent decrease in enzymatic activity as well as ATP”.

B1: ACOX-1.1(H396G) (enzyme, C. elegans, UniProt O62140 1-674, looked up)
chain: T1 sequence (O62140 1-674) with H396G
B1 was tested, and the “stoichiometry N” value [8] was 2.

B2: ACOX-1.1(R536E) (enzyme, C. elegans, UniProt O62140 1-674, looked up)
chain: T1 sequence (O62140 1-674) with R536E
With B2 the “stoichiometry N” value [8] was 2.
